Results on 167 variants are retold here after the RNAGym collection of RNA variant scans (doi:10.1126/science.aae0568).

Fewer inactive variants are shown than the library holds. Bounds are passed on as bounds.

The chains are these.
B1: tRNA (parent)
chain: GUUCCGUUGGCGUAAUGGUAACGCGUCUCCCUCCUAAGGAGAAGACUGCGGGUUCGAGUCCCGUACGGAACG

This series covers variants of B1. As to the kind of experiment: yeast fitness relative to wild type (ratio to wild type); higher = fitter; tRNA-Arg(CCU), competitive growth, 37 C, YPD. In short, it runs like this: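 Genotype frequency changes were the basis for Darwinian fitness relative to wild type. The frequencies came from 100-nucleotide paired-end sequencing of gene amplicons from the start population and each end population of pooled yeast strains with tRNA-Arg(CCU) gene variants at the native locus. Competition ran in YPD at 37°C for 24 hours in six replicates, genotypes needed ≥ 100 starting reads, and estimates < 0.5 were set to 0.5.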
Consider U19G C31A U35A C55G G58C, for which the yeast fitness was 0.519.

U19G C55G: the yeast fitness stood at 0.651.

Consider U19C G68A, for which the yeast fitness stood at 0.878.

U19G A43U A65G G68A: the yeast fitness was determined as 0.512.

Take U19C C27G C29A C33A A43C: the yeast fitness was ≤ 0.5.

As to U19G C30U C62G, the yeast fitness was 0.603.

As for U19C U28C, the yeast fitness was determined as 0.992.

Turning to U19C G50C, the yeast fitness was determined as 0.613.

Turning to U19C G44C, the yeast fitness was 1.

Turning to U19C U26A G67C, the yeast fitness was 0.57.

On to U19G C27G C34A A42U, for which the yeast fitness was ≤ 0.5.

With U19C G23C C29G A43U G50A A65C, the yeast fitness is ≤ 0.5.

On to U19C U64G, for which the yeast fitness turned out to be 0.789.

Take U19C U64C: the yeast fitness was 0.893.

For the variant U19C U64A, the yeast fitness worked out at 0.898.

U19C C29G C33G G41C C66U: the yeast fitness was ≤ 0.5.

Regarding A20C A42C G58C, the yeast fitness is 0.52.

With U19G A21U C33A C49A, the yeast fitness is ≤ 0.5.

With U19G A57G A70U, the yeast fitness was found to be 0.731.

Regarding U19G U64A A65G G67U, the yeast fitness was 0.606.

For the variant U19C C29G A57G U59A G68U A70G, the yeast fitness amounted to 0.55.

U19G G50A G51C C55G C61U: the yeast fitness was ≤ 0.5.

Consider U19G G25A G67A, for which the yeast fitness was determined as 0.934.

For the variant U19C C24G C33A, the yeast fitness was ≤ 0.5.

Take U19C U35A G38A A42G A69G A70G: the yeast fitness was ≤ 0.5.

Take U19C U28A C55G: the yeast fitness is ≤ 0.5.

Consider U19G C33U C34U, for which the yeast fitness was ≤ 0.5.

U19C C31G C66G: the yeast fitness was ≤ 0.5.

For the variant A20C A21U C27G A42U A70G, the yeast fitness was ≤ 0.5.

As to U19C C27U C29G C34A A42C A65G, the yeast fitness came to 0.541.

In the case of U19C G23A A37C, the yeast fitness was ≤ 0.5.

Take U19G C30A A45U G58C A69U: the yeast fitness is ≤ 0.5.

For A20C A40U A43U A70U, the yeast fitness is ≤ 0.5.

In the case of U19C C46U, the yeast fitness stood at 1.06.

Take U19C C46A: the yeast fitness stood at 0.978.

U19C C46G: the yeast fitness amounted to 0.943.

With U19C C29U A42C A57G, the yeast fitness was found to be 0.541.

With U19C G52C U64A, the yeast fitness is ≤ 0.5.

U19C G56C A57G G68U: the yeast fitness is ≤ 0.5.

In the case of A20C A57U, the yeast fitness is 0.81.

On to A20C A57G, for which the yeast fitness stood at 0.757.

Take A20C A57C: the yeast fitness was 0.601.

U19C C24U U53A C62A C66U: the yeast fitness is ≤ 0.5.

Take U19G A21C C55G U59A: the yeast fitness was ≤ 0.5.

On to A20C A37C A43G U54A, for which the yeast fitness was ≤ 0.5.

For the variant U19C G50A C55A C62U, the yeast fitness is ≤ 0.5.

In the case of A20C A37C A43G C61U, the yeast fitness was ≤ 0.5.

As for U19G A21U C29G A37U, the yeast fitness was ≤ 0.5.

As to U19G G23A U35G, the yeast fitness was ≤ 0.5.

In the case of U19C G23A C24A C29U C30U G63A, the yeast fitness is ≤ 0.5.

With U19C C29U C61U G68C, the yeast fitness is ≤ 0.5.

With A20C A40G A42U G50A G51C, the yeast fitness was ≤ 0.5.

In the case of U19C C29A U32G G58A A69G, the yeast fitness was ≤ 0.5.

With A20C A21C C62G, the yeast fitness is ≤ 0.5.

As to U19G A20U G67A, the yeast fitness worked out at 0.743.

In the case of U19C C22G C24A G39C A45C U47C, the yeast fitness was 0.721.

As for A20C A40G G52C, the yeast fitness is ≤ 0.5.

U19C C22U G50A U64C: the yeast fitness is ≤ 0.5.

As to U19C C24U C61U, the yeast fitness worked out at 0.787.

With A20C A21U C33G A57C, the yeast fitness is ≤ 0.5.

U19C U53C U54A: the yeast fitness was ≤ 0.5.

Regarding U19C U35C, the yeast fitness turned out to be 0.81.

For the variant U19G C49U G50U, the yeast fitness was ≤ 0.5.

As to U19G G25A G39A, the yeast fitness came to 0.597.

As to U19C C33U G41C, the yeast fitness was 0.583.

As for U19C C22G G25C C33U G39C C62G, the yeast fitness is ≤ 0.5.

Turning to U19G A20U U53G, the yeast fitness is ≤ 0.5.

For the variant U19G C30A C49U, the yeast fitness is 0.602.

Turning to A20C A21U C27G U35G C46A A70C, the yeast fitness is ≤ 0.5.

Regarding U19C U32G, the yeast fitness stood at 0.655.

For U19C G48C A57G, the yeast fitness amounted to 0.565.

As to A20C A45U A69U, the yeast fitness turned out to be 0.773.

Consider U19C G50A A65C, for which the yeast fitness was 0.566.

For U19C C24G G50C, the yeast fitness came out at 0.768.

U19C C46G A69U: the yeast fitness is 0.803.

A20C A43G: the yeast fitness amounted to 1.01.

A20C A43U: the yeast fitness was determined as 0.829.

As to A20C A37C U53C G63C, the yeast fitness was ≤ 0.5.

As for A20C A42C C60A, the yeast fitness is ≤ 0.5.

U19C C30A: the yeast fitness turned out to be 1.03.

U19G A37G C66U A69U: the yeast fitness came to 0.691.

For A20C A70C, the yeast fitness was found to be 0.862.

Turning to U19G C29U A40C A65G, the yeast fitness was ≤ 0.5.

As for U19G U35C A40U, the yeast fitness is ≤ 0.5.

Turning to U19G A70G, the yeast fitness was 0.847.

As to U19G C22U A70G, the yeast fitness is 0.624.

With U19G C46U, the yeast fitness turned out to be 0.962.

Consider U19G C46A, for which the yeast fitness came out at 0.932.

U19C C30G C33G U53A: the yeast fitness is ≤ 0.5.

As for U19C C55G A65C, the yeast fitness is ≤ 0.5.

As to A20C A40G A42U G50A G51C A70C, the yeast fitness turned out to be 0.563.

With U19C G67U A69G, the yeast fitness is 0.751.

On to U19G U47C, for which the yeast fitness is 0.972.

For A20C A42U A45G, the yeast fitness amounted to 0.77.

In the case of A20C A40U C61A G68A, the yeast fitness was 0.574.

For U19G G51C, the yeast fitness stood at 0.537.

As for U19C G25C U54C C61G, the yeast fitness is ≤ 0.5.

Consider U19G C29U C49U, for which the yeast fitness is ≤ 0.5.

U19G C22U C31U A40U: the yeast fitness was found to be 0.586.

U19G G41C A43U: the yeast fitness is 0.512.

Take A20C A45C G63C G67A: the yeast fitness was ≤ 0.5.

Take A20C A36U A65U: the yeast fitness was ≤ 0.5.

Turning to U19C C22U, the yeast fitness is 0.895.

Consider U19C C30G G51C, for which the yeast fitness is ≤ 0.5.

Take U19G G39C: the yeast fitness is 0.75.

For U19G G39A, the yeast fitness was determined as 1.07.

Regarding U19G C33U A40C A45C, the yeast fitness is ≤ 0.5.

Turning to A20C A21G C24U, the yeast fitness amounted to 0.647.

U19C G23A C24G A40U A65U: the yeast fitness is ≤ 0.5.

As for U19G A20C U26C U28C, the yeast fitness was ≤ 0.5.

In the case of U19G G25A, the yeast fitness stood at 0.958.

In the case of U19G A43U A70C, the yeast fitness turned out to be 0.716.

U19C G25A A37U C62A U64C: the yeast fitness was ≤ 0.5.

Take U19C C24A G58A C66U: the yeast fitness was ≤ 0.5.

As to U19C C31A A69U, the yeast fitness was 0.534.

As to U19C C31G, the yeast fitness worked out at 0.841.

As to U19C C31U, the yeast fitness came to 0.986.

U19C C24U A40C: the yeast fitness was found to be 0.663.

With A20C A40U A43C, the yeast fitness is 0.699.

In the case of U19C C29U A57C G68C, the yeast fitness is ≤ 0.5.

With U19G C29A, the yeast fitness was 0.56.

For the variant U19G U32C G52A G58C, the yeast fitness is ≤ 0.5.

On to U19C G48A C62A U64C, for which the yeast fitness came to 0.636.

As for A20C A37C A43G, the yeast fitness is 0.57.

Regarding A20C A36U A45U U53A, the yeast fitness is ≤ 0.5.

As to A20C A40U, the yeast fitness was determined as 0.855.

As for A20C A40C, the yeast fitness was found to be 0.788.

Turning to U19C C34U A43U A70C, the yeast fitness was 0.572.

Regarding U19G G48A C49A, the yeast fitness was 0.574.

As for U19C U47A, the yeast fitness turned out to be 0.896.

Turning to U19C U47C, the yeast fitness turned out to be 0.905.

On to U19G A20U G56A, for which the yeast fitness was 0.789.

For U19C C27G A65U G68U, the yeast fitness is ≤ 0.5.

On to U19C C29A A43C, for which the yeast fitness is ≤ 0.5.

In the case of A20C A45U A65G, the yeast fitness was 0.58.

Turning to U19C C24U G51A, the yeast fitness was determined as 0.66.

A20C A21G A45U: the yeast fitness came to 0.91.

As for U19C U32C A40C G41A, the yeast fitness is 0.674.

U19G G56A G67U: the yeast fitness is ≤ 0.5.

For U19C C27U C29G C34A A42C A69C, the yeast fitness was ≤ 0.5.

As to U19C U53A, the yeast fitness amounted to 0.689.

In the case of A20C A36G C55U, the yeast fitness worked out at 0.556.

As to U19C G39A G58A, the yeast fitness worked out at 0.613.

Consider U19C C31G C62U, for which the yeast fitness worked out at 0.702.

With U19C C24G A37U C46U U47A, the yeast fitness is ≤ 0.5.

On to U19C C30U G56A A69C, for which the yeast fitness is ≤ 0.5.

As to U19C C24G U35A, the yeast fitness was 0.804.

With U19C G51C C66U, the yeast fitness was ≤ 0.5.

Consider U19G C30A A45U G56A G58C A69U, for which the yeast fitness is ≤ 0.5.

Consider U19C G52A, for which the yeast fitness was 0.78.

In the case of U19C G52C, the yeast fitness was found to be 0.562.

With U19C C27A G50C, the yeast fitness came out at 0.577.

Consider U19C C24G C34A, for which the yeast fitness was ≤ 0.5.

On to A20C A43U G56A, for which the yeast fitness came out at 0.656.

As to U19G A20U G58C, the yeast fitness was found to be 0.716.

For the variant U19C G25A A45G C62U, the yeast fitness stood at 0.702.

For A20C A21U G41A, the yeast fitness is ≤ 0.5.

For the variant U19G C22U C31U A40U C55G A65C, the yeast fitness is ≤ 0.5.

For the variant U19G A43C U53C C55G A70U, the yeast fitness is ≤ 0.5.

Turning to U19C G23A A37C A65G, the yeast fitness is ≤ 0.5.

For the variant U19G A43C U53C C55G C66U, the yeast fitness was ≤ 0.5.

Turning to A20C C22G C33A A42C C61U, the yeast fitness was ≤ 0.5.

U19C C31A A36C G44A A57U: the yeast fitness is ≤ 0.5.

Turning to U19C G25C, the yeast fitness came to 1.04.

Regarding U19G A20C U26C G41A C62G, the yeast fitness is ≤ 0.5.

Turning to U19C C22U G44C, the yeast fitness was found to be 0.551.

With A20C A37G G56C C66U, the yeast fitness is ≤ 0.5.
